Source: ChEMBL document CHEMBL1649392, “Synthesis of substituted 3-amino-N-phenyl-1H-indazole-1-carboxamides endowed with antiproliferative activity” (Eur J Med Chem, 2011)
The source made the active and inactive calls. The calls are words filed in the database; no cut-off is given here.

Legend:
K562 [1] = test: Induction of cell cycle arrest in human K562 cells assessed as increase in accumulation at G0/G1 phase at 60 uM after 24 hrs by flow cytometric analysis; type: functional, cell-based
Procedure, shortened: (§1)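 K562 myeloblastic leukemia cells cultured 24 h with compound at 20, 40 or 60 µM, or untreated. Cells washed in ice-cold PBS and resuspended at 10⁶/mL in hypotonic propidium iodide (50 µg/mL) with 0.03% Nonidet P-40 in 0.1% sodium citrate. After 30 min, DNA content read by flow cytometry; sub-G0/G1, G0/G1, S and G2/M fractions scored.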

K562 [2] = test: Induction of cell cycle arrest in human K562 cells assessed as decrease in accumulation at S phase at 40 uM after 24 hrs by flow cytometric analysis; type: functional, cell-based; procedure, shortened: as §1
K562 [3] = test: Induction of apoptosis in human K562 cells assessed as increase in hypophosphorylated Rb level at 60 uM after 1.5 hrs by flow cytometric assay; type: functional, cell-based
Procedure, shortened: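 K562 cells treated with or without 60 µM compound. 1.5 × 10⁶ cells washed in PBS, fixed and permeabilized 20 min in Cytofix/Cytoperm, then washed in Perm/Wash buffer. Stained 30 min at 4 °C with FITC anti-total pRb or PE anti-hypophosphorylated pRb mAbs, washed, and analysed by flow cytometry.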

[4] = Cytotoxicity in HFF cells after 72 hrs by trypan blue exclusion assay; type: cell-based; settings: human
Procedure, shortened: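 Human normal fibroblasts, 2 × 10⁵ per well, seeded in RPMI 1640 with 10% fetal calf serum plus penicillin and streptomycin at 37 °C under CO₂. Compound added after 24 h. Living cells counted at 72 h by trypan blue exclusion, expressed as percent of control proliferation; GI50 derived.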

Which Activity (K562 [1]) does the source give for `Nc1nn(C(=O)Nc2ccc(Cc3ccccc3)cc2)c2ccc(Cl)cc12` here?
The Activity was “Active”.

And the Activity (K562 [2])?
The Activity was “Active”.

And the Activity (K562 [3])?
Its Activity is “Active”.

What about the GI50 at 72 h [4] of the same compound?
Its GI50 at 72 h is 36 µM.
